Assays:
Assay type in all cases: functional, cell-based
[1] = system: WISH; test: Cytotoxicity against human WISH cells after 96 hrs by MTT assay
In short: (§1)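 Cells kept in RPMI 1640 with 10% FBS, 100 units/mL penicillin and 100 µg/mL streptomycin at 37 °C, humidified 5% CO2. Seeded at 1200 cells/well; compounds added after 24 h at five concentrations from DMSO stocks (0.1% DMSO final), three wells per concentration.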

[2] = system: HCT-8; test: Cytotoxicity against human HCT8 cells after 96 hrs by MTT assay; conditions: HCT-8, 96 h; in short: as §1
[3] = system: A549; test: Cytotoxicity against human A549 cells after 96 hrs by MTT assay; conditions: A549, 96 h; in short: as §1
[4] = system: A2780; test: Cytotoxicity against human A2780 cells after 96 hrs by MTT assay; conditions: A2780, 96 h; in short: as §1
[5] = system: Bel-7402; test: Cytotoxicity against human Bel7402 cells after 96 hrs by MTT assay; conditions: Bel-7402, 96 h; in short: as §1
[6] = system: BGC-823; test: Cytotoxicity against human BGC823 cells after 96 hrs by MTT assay; conditions: BGC-823, 96 h; in short: as §1
[7] = system: MCF7; test: Cytotoxicity against human MCF7 cells after 96 hrs by MTT assay; conditions: MCF7, 96 h; in short: as §1

| SMILES | IC50 [1] [µM] | IC50 [2] [µM] | IC50 [3] [µM] | IC50 [4] [µM] | IC50 [5] [µM] | IC50 [6] [µM] | IC50 [7] [µM] |
| --- | --- | --- | --- | --- | --- | --- | --- |
| COc1ccc2c(ccc3c(-c4c(O)ccc5c4ccc4c(-c6c(O)cc(OC)c7c6ccc6cc(O)ccc67)c(O)cc(OC)c45)c(O)cc(OC)c32)c1 | > 15 | 8 | 11.6 | 8.1 | 8.2 | 8.4 | 8.3 |
| COc1ccc2c(ccc3cc(O)cc(OC)c32)c1 | > 5 | > 5 | > 5 | > 5 | > 5 | > 5 | > 5 |
| COc1ccc2c(ccc3c(-c4c(O)cc(OC)c5c4ccc4cc(O)ccc45)c(O)cc(OC)c32)c1 | > 10.2 | > 10.2 | > 10.2 | > 10.2 | > 10.2 | > 10.2 | > 10.2 |
| COC1=CC(=O)C(O)(CC(C)=O)c2ccc3cc(OC)ccc3c21 (stereo not drawn) | > 15.3 | > 15.3 | > 15.3 | > 15.3 | > 15.3 | > 15.3 | > 15.3 |
| COc1ccc2c(ccc3c(-c4c(O)cc(OC)c5c4ccc4cc(OC)ccc45)c(O)cc(OC)c32)c1 | 5 | 10.7 | 11.6 | 11 | 11.1 | 9.5 | 11.9 |
| COC1=CC(=O)C(O)(CC(C)=O)c2ccc3cc(O)ccc3c21 (stereo not drawn) | > 16 | > 16 | > 16 | > 16 | > 16 | > 16 | > 16 |
| COc1cc(O)c(-c2c(O)cc(OC)c3c2ccc2cc(O)ccc23)c2ccc3cc(O)ccc3c12 [CIRRHOPETALANTHIN] | > 22.7 | 11.2 | 17.8 | 13.2 | 8.4 | 10.5 | 12.5 |
| COc1cc(O)cc2ccc3cc(O)ccc3c12 [FLAVANTHRININ] | > 20.8 | > 20.8 | > 20.8 | > 20.8 | > 20.8 | > 20.8 | > 20.8 |
| CC[C@@]1(O)C(=O)OCc2c1cc1n(c2=O)Cc2cc3c(CN(C)C)c(O)ccc3nc2-1 [TOPOTECAN] | 1.3 | 1.5 | 3.3 | 1.1 | 1.2 | 4.4 | 1.9 |
